In the library only some 2.2% were active in any assay of this set; here they are far more common.
697 NFkB inh: inhibitors of the PMA/ionomycin-induced NF-kB reporter in 697 B cells; 330,000 tested, 0.33% active; AID 435022; 697 B-cell NF-kB luciferase reporter, 16 h; inhibition, % at 4 µM; in the data active = inhibition above about 35%
NR2E3 ag-1: agonists of human NR2E3 nuclear receptor; inhibition of corepressor binding, % at 3.98 µM; 360,000 tested, 0.35% active; CHO-S Gal4-NCOR/VP16-NR2E3 two-hybrid, luciferase; Q9Y5X4;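 active = inhibition above the mean of all tested compounds plus 3 SD, cut at about 70% in these data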;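 note: 0% = DMSO with NR2E3 transfected cells and 100% = cells lacking NR2E3 construct; higher means lower luciferase signal from less NR2E3 corepressor binding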
Target sequence (Q9Y5X4 whole entry, looked up, the tested form may be a part): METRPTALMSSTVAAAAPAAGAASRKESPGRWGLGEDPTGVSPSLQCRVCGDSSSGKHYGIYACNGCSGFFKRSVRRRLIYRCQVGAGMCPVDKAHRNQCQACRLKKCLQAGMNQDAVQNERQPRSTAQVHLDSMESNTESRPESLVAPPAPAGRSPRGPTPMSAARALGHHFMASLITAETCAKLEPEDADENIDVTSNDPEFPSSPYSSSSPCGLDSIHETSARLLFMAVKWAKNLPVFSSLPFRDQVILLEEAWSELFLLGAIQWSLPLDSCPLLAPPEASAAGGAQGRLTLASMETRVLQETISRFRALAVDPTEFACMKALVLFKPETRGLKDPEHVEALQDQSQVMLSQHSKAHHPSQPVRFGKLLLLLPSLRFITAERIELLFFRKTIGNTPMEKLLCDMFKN
Jurkat NFkB inh: lowers PMA/ionomycin-induced NF-kB signal in Jurkat cells. PMA/ionomycin-induced NF-kB luciferase reporter, luminescence. inhibition, % at 4 µM. 330,000 tested, 0.53% active. AID 435003; in the data active = inhibition above about 50%
FGF22 binding: FGF22 (human) thermal shift binding; Q9HCT0; recombinant FGF22 thermal shift, SYPRO orange fluorescence; percent of sucrose octasulfate shift, DMSO zero; activity (Tm shift, normalised), % at 9.99 µM; 340,000 tested, 1.5% active; AID 651658;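 active = mean Tm shift, scaled 0 neutral to 100 positive control, at about 1.3% or above, every replicate too, limit read from the data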
Target sequence (Q9HCT0 whole entry, looked up): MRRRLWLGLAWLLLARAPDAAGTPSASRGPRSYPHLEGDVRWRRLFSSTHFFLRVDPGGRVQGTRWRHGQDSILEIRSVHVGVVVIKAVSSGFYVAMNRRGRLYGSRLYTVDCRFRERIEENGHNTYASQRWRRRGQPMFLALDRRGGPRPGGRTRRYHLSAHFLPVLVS
miR-122 sensor: blocks miR-122 activity in Huh7 sensor cells | activation (reporter increase), % at 12.5 µM | AID 602342 | Huh7 miR-122 Renilla luciferase sensor, 48 h; neutral wells = 0, positive control = 100 | 340,000 tested, 0.3% active;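 active = mean replicate activation score at least 90 and every replicate individually at or above 90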;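 note: higher luciferase means less miR-122 activity so hits act as miR-122 inhibitors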
NR2E3 ag-2: agonists of human nuclear receptor NR2E3; Q9Y5X4; GST-NR2E3/biotin-RetCOR TR-FRET, 1536-well; inhibition of corepressor binding, % at 4.78 µM; 320,000 tested, 0.12% active;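 active = percent inhibition above the cutoff of mean plus 3 SD of all tested compounds, set per screening campaign, cut at about 20% in these data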;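 note: 0% = DMSO wells and 100% = biotin wells as full block of FRET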
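Test system: GST-NR2E3 and biotin-RetCOR proteins | Quantity: 1.35 nM GST-tagged NR2E3 final | Medium: Tris pH 7.5 | Also added: 7 nM biotin-RetCOR | Dosing: Compound at 4.8 µM, single dose | Timing: 5 h at 4 °C | Detection: Time-resolved FRET | Read-out basis: Percent inhibition | Benchmarks: Biotin wells as high control, 0.6% DMSO wells as low control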
An asterisk follows results filed as active; . = no result given; [ ] = another dose, or the depositor's remark.

SMILES	697 NFkB inh	NR2E3 ag-1	Jurkat NFkB inh	FGF22 binding	miR-122 sensor	NR2E3 ag-2
COC(=O)c1ccsc1NC(=O)c1ccccc1	12	-48	-2	0	-3	2
COc1ccc(C(=O)Cn2c(=N)n(C)c3ccccc32)cc1	-199	-98	-124	0	-3	4
CCCNC(=O)N1[C@H](CO)[C@H](c2ccccc2)[C@H]1CNC(=O)c1ccccc1	.	.	.	0	-6[16.7 µM]	.
CCN(CC)CCNC(=O)c1ccc(Sc2ccc(Cl)cc2)c(NC(C)=O)c1	-30	-6	-12	45*	3	4
Cc1ccc(C)c(NC(=O)Cn2cnc3c(oc4ccccc43)c2=O)c1	10	-8	16	45*	0	2
COC(=O)c1ccccc1NC(=O)Cn1cnc2c1c(=O)n(C)c(=O)n2C	-12	9	13	0	10	-2
COc1ccc(NC(=S)NC(=O)c2ccccc2Cl)cc1	-32	-62	-15	43*	-2	4
O=C(CN=C1NS(=O)(=O)c2ccccc21)OCC(=O)c1cc(F)ccc1F	11	15	5	43*	-6	0
COc1ccc(-c2cc3nc4n(c(=O)c3s2)CCC4)cc1	-117	-103	-25	0	-12	3
COc1cccc(C2C(C(=O)c3cc4cccc(OC)c4o3)=C(O)C(=O)N2c2cc(C)on2)c1OC (configuration not stated)	8	-52	4	.	-7	14
CC(C)(C)NC(=O)NC(=O)CN1CCCCC1	12	12	6	43*	-2	2
CN(C)C(=O)C[C@@H]1CC[C@H]2[C@H](COc3ccc(NC(=O)c4ccc(F)cc4)cc3C(=O)N2C)O1	.	.	.	0	.	.
CCOC(=O)N1CCN(C(=O)CCCn2c(=O)[nH]c3ccccc3c2=O)CC1	3	-47	8	.	-6	-2
COc1ccc(-c2cnc3c(c2)C(=O)N([C@H](C)CO)C[C@H](C)[C@H](CN(C)S(=O)(=O)c2cccc(F)c2)O3)cc1	.	.	.	0	3[16.7 µM]	.
Cc1nn(C)c(C)c1CCC(=O)O	9	-14	-11	0	-2	1
O=C1OC(c2ccccc2)(c2ccccc2)c2ccsc21	.	-14	.	44*	-6	.
C[C@@H]1CN([C@@H](C)CO)C(=O)c2cc(NC(=O)Nc3ccc(F)cc3)ccc2O[C@@H](C)CCCCO[C@H]1CN(C)S(=O)(=O)c1ccccc1	.	.	.	1	22[16.7 µM]	.
O=C(Cn1cnc2c(oc3ccccc32)c1=O)NCc1ccccc1	5	-4	-1	0	5	-2
C[C@H](O)C#Cc1cnc2c(c1)C(=O)N([C@H](C)CO)C[C@@H](C)[C@@H](CN(C)C(=O)Cc1ccncc1)O2	.	.	.	0	3[16.7 µM]	.
O=C(NCCCN1CCCC1=O)c1cccc(S(=O)(=O)Nc2ccc(Br)cc2)c1	-4	-8	1	0	110*	0
Cc1ccc(S(=O)(=O)N(C)c2ccc3ccccc3c2)cc1	13	1	5	44*	-5	0
CCOc1ccccc1OCC(=O)NNC(=O)Cn1cnc2c1c(=O)n(C)c(=O)n2C	-1	-18	-8	44*	-2	3
COc1cc(/C=N/NC(=O)NC23CC4CC(CC(C4)C2)C3)ccc1OCC(N)=O	27	-13	7	-1	-24	1
C[C@@H](NC(=O)C[C@@H]1CC[C@H](NC(=O)C2CCOCC2)[C@H](CO)O1)c1ccccc1	.	.	.	0	.	.
CCOc1cc(/C=C/c2ccc3cccc([N+](=O)[O-])c3n2)cc(Cl)c1O	4	-17	5	.	113*	-1
SMILES	697 NFkB inh	NR2E3 ag-1	Jurkat NFkB inh	FGF22 binding	miR-122 sensor	NR2E3 ag-2
Clc1ccc(/C=N/Nc2ccccn2)cc1	-49	-92	-60	0	0	4
O=C(Nc1ccc(N2CCCC2)c(Cl)c1)c1ccc([N+](=O)[O-])o1	.	18	.	43*	.	.
CC1(c2ccccc2)NC(=O)N(CC(=O)Nc2ccc([N+](=O)[O-])cc2)C1=O (configuration not stated)	-8	8	-6	43*	1	-2
O=C(CN1CCC(C(=O)c2cccc(F)c2)CC1)NCc1cccs1	-24	-1	-6	43*	.	-3
Cn1c(N)c(S(=O)(=O)NCc2ccc(Cl)cc2)c(=O)n(C)c1=O	4	-44	8	44*	.	-3
CNC(=O)CSc1nc2c([nH]c3ccccc32)c(=O)n1CCOC	29	-2	-4	44*	.	5
Cc1ccc(CN2CCSc3ccc(C(=O)NCc4cccnc4)cc32)cc1	6	-28	9	.	155*	3
COc1ccc(C(C)(C)C)cc1S(=O)(=O)n1ccnc1C	2	-7	-2	0	95*	0
C[C@H]1CN([C@@H](C)CO)C(=O)Cc2cc(NC(=O)NC3CCCCC3)ccc2O[C@H]1CN(C)S(=O)(=O)c1ccc(Cl)cc1	.	.	.	0	-7[16.7 µM]	.
O=C1CNC(=S)N1Cc1ccc(F)cc1	-11	15	-3	.	.	3
CO[C@H]1CN(C)C(=O)c2ccc(NC(=O)Nc3cccc(F)c3)cc2OC[C@H](C)N(C(C)=O)C[C@H]1C	.	.	.	1	.	.
CC(C)NC(=O)N(C)C[C@H]1Oc2ccc(NS(=O)(=O)c3ccccc3)cc2CC(=O)N([C@H](C)CO)C[C@@H]1C	.	.	.	0	2[16.7 µM]	.
O=C1NC(=O)C2(Br)Nc3ccc(Br)cc3C(=O)C2N1 (configuration not stated)	.	-10	.	1.4*	.	.
COc1ccc(C(=O)c2c(C(F)(F)F)oc3c2C(=O)c2ccccc2C3=O)cc1	-29	93*	13	.	9	0
Cc1cc(C)c(S(=O)(=O)N2CCN=C2c2ccccc2)cc1C	-2	-2	-8	.	100*	1
COc1ccccc1C1=NC(c2ccc(C)cc2)N=C1C (configuration not stated)	-46	-82	-48	44*	.	5
COc1ccc(CN(C)C[C@H]2Oc3ccc(NC(=O)Nc4ccccc4)cc3CC(=O)N([C@@H](C)CO)C[C@H]2C)cc1	.	.	.	0	-2[16.7 µM]	.
C[C@H](CO)N1C[C@H](C)[C@H](CN(C)C)OCCCC[C@H](C)Oc2ccc(NS(C)(=O)=O)cc2C1=O	.	.	.	0	-8[16.7 µM]	.
Nc1nc(-c2ccccn2)nc(N)c1Cc1ccccc1F	-8	14	-19	0	10	-3
C[C@@H]1CN([C@@H](C)CO)C(=O)c2cc(-c3ccc(C(=O)N(C)C)cc3)cnc2O[C@@H]1CN(C)C(=O)CN(C)C	.	.	.	0	-3[16.7 µM]	.
